CHRM4 agonist: human M4 muscarinic receptor agonists, primary screen, CHO-K1 cells, Fluo-8 calcium fluorescence. Muscarinic acetylcholine receptor M4 (Homo sapiens), P08173. CHO-K1 hM4/Gqi5; vehicle 0%, full acetylcholine response 100%. activation, % at 3 µM. 360,000 compounds, 0.14% hits. AID 624127, 2012;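 active = activation above the run mean over all test wells plus 3 SD, cut at about 32% in these data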;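 note: peak over basal fluorescence ratio per well then scaled between controls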
CHRM5 agonist: human M5 muscarinic receptor agonists, primary screen, CHO-K1 cells, Fluo-8 calcium fluorescence; CHO-K1 hM5 cells; 0% DMSO wells, 100% maximal acetylcholine response; activation, % at 3 µM; 360,000 compounds, 0.19% hits;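 active = activation above the run's mean over test compounds plus 3 SD, cut at about 23% in these data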;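 note: signal is peak over basal fluorescence ratio across the kinetic read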
Target sequence (P08912 whole entry, looked up): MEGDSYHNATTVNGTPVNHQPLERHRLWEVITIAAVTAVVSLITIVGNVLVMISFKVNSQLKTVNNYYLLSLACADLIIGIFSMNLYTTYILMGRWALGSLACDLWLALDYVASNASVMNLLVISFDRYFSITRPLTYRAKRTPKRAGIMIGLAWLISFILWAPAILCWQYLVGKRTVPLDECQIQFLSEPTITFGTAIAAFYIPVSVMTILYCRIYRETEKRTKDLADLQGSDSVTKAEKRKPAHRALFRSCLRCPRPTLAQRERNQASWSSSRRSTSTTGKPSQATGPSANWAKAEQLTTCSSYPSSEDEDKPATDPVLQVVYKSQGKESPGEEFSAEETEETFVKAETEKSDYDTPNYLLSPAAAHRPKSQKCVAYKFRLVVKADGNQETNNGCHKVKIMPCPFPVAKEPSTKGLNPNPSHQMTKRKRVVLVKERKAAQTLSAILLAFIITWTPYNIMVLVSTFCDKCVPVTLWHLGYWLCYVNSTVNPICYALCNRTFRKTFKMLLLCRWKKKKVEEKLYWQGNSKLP
M5 antag: human M5 muscarinic receptor antagonists, primary screen, CHO cells, Fluo-8 calcium fluorescence; Muscarinic acetylcholine receptor M5 (Homo sapiens), P08912; CHO-hM5 cells, ACh EC80; inhibition, % at 3 µM; 360,000 compounds, 0.59% hits;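 active = inhibition above a per-plate cutoff, the mean of that plate's test compounds plus 3 SD, cut at about 27% in these data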
M4 PAM: human M4 muscarinic receptor positive allosteric modulators, primary screen, CHO-K1 cells, Fluo-8 calcium fluorescence; Muscarinic acetylcholine receptor M4 (Homo sapiens), P08173; CHO-K1 hM4/Gqi5, ACh EC20; 0% = ACh EC20, 100% = maximal ACh; activation, % at 3 µM; 360,000 compounds, 0.4% hits;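 active = activation above its plate's cutoff, the mean activation of sample wells plus 3 SD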
CHRM4 antagonist: human M4 muscarinic receptor antagonists, primary screen, CHO cells, Fluo-8 calcium fluorescence; CHO-hM4 cells, ACh EC80; inhibition, % at 3 µM; 360,000 compounds, 0.73% hits;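 active = inhibition above its plate's cutoff, the mean inhibition of sample wells plus 3 SD, cut at about 27% in these data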
CHRM5 PAM: human M5 muscarinic receptor positive allosteric modulators, primary screen, CHO-K1 cells, Fluo-8 calcium fluorescence; Muscarinic acetylcholine receptor M5 (Homo sapiens), P08912; CHO-K1 hM5, ACh EC20 PAM; 0% = ACh EC20, 100% = ACh EC100; activation, % at 3 µM; 360,000 compounds, 0.3% hits; AID 624038, 2012;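 active = activation above the run cutoff, the mean activation of all test compounds plus 3 SD, cut at about 18% in these data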
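Assay system – human M5 receptor in CHO-K1 cells · Read-out – % activation, ACh-normalized · Technique – Fluo-8 calcium fluorescence · Dosing – single-point, 3 µM nominal · Incubation – Fluo-8 loading 80 min at 37 °C plus 30 min room temperature · Repeats – singlicate, one well per test compound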
Large screens that a line does not name were inactive. Most compounds without a hit are left out; they make up all but 1.8% or so of the library.

CCOC(=O)[C@]12Cc3cc(Cl)ccc3[C@H]1N(C1CCCCC1)C(=O)c1cc(OC)ccc12	CHRM5 agonist 51.1, CHRM4 antagonist 77.2
COc1ccccc1N1CCN(Cc2ccc(Br)s2)CC1	none
C[N+]1(C)C2CCC1CC(OC(=O)C(CO)c1ccccc1)C2 (centres undefined)	M5 antag 98.7, CHRM4 antagonist 98.4
CCOC(=O)C(C)(CC)NC(=O)CSP(=S)(OCC)OCC (centres undefined)	none
CC(C)C(=O)c1cn(Cc2ccc(C#N)cc2)c2ccccc12	none
O=c1[nH]c(O)c(C=Nc2ccc(Cl)c(C(F)(F)F)c2)c(=O)[nH]1	M5 antag 37.8, CHRM4 antagonist 34.1
COc1ccc(OC)c(CN2CCN(C(=O)Cc3ccccc3)CC2)c1	none
CC(C)(C)N1Cc2ccccc2C1=N	CHRM5 PAM 30.9
O=[N+]([O-])c1ccc(N2CCCNCC2)c2ncccc12	M5 antag 28.7, CHRM4 antagonist 26.5
O=c1c2ccccc2[se]n1-c1ccccc1	none
C[C@]12CC[C@@H](O)C[C@@H]1CC[C@@H]1[C@@H]2CC[C@]2(C)C(=O)[C@H](O)C[C@@H]12	none
[O-]c1ccccc1-[n+]1c(-c2ccccc2)cc(-c2ccccc2)cc1-c1ccccc1	none
C[N+]1(C)[C@@H]2CC[C@H]1CC(OC(=O)C(CO)c1ccccc1)C2 (some centres undefined)	M5 antag 98.8, CHRM4 antagonist 99.2
O=S(=O)(NC1CN2CCC1CC2)c1ccc(Cl)cc1 (centres undefined)	none
C[N+](C)(C)Cc1ccccc1	CHRM5 agonist 89.4, M5 antag 64.5
O=C1NCN(c2ccccc2)C12CCNCC2	none
Cc1ccc(OCCSC2=NN2c2cc(C)nc(N)n2)cc1	none
Nc1ccc(CC(N)c2csc(Nc3ncccn3)n2)cc1 (centres undefined)	none
CCN(CC)CCCOC(=O)C(OC)(c1ccccc1)c1ccccc1	M5 antag 56.0, CHRM4 antagonist 53.4
CC[N+]12CCC(CC1)C(=C(c1ccccc1)c1ccccc1)C2	M5 antag 99.3, CHRM4 antagonist 96.9
Cc1ccc(S(=O)(=O)NC(CC(=O)N2CCC3(CC2)OCCO3)c2ccco2)cc1 (centres undefined)	none
O=P(O)(O)Cc1ccccc1OP(=O)(c1ccccc1)c1ccccc1	none
CN1CN(c2ccccc2)C2(CCN(CCCSc3ccccc3NC(=O)/C=C/c3ccccc3)CC2)C1=O	CHRM4 agonist 109.9, CHRM5 agonist 67.8, M5 antag 36.9, CHRM4 antagonist 58.8
COc1cccc(-n2c(C)nc3ccccc3c2=O)c1	M4 PAM 27
NC(Cc1ccc(Cl)cc1)c1csc(Nc2ncccn2)n1 (centres undefined)	CHRM4 antagonist 96.3
COC(=O)C1=C(c2ccccc2)C[C@@H]2CC[C@H]1N2C(=O)NCc1ccc(F)cc1	CHRM4 antagonist 46.8
CC1(C)OC(c2ccccc2)=C/C(=C/C=C2C(=O)NC(=O)NC2=O)O1	CHRM5 agonist 75.1
CN1C2CCC1CC(OC(=O)c1ccc(Cl)cc1)(C(=O)O)C2 (centres undefined)	M4 PAM 28.8
CCCCCCCCCCCCCCCC[N+](C)(C)C	M5 antag 38.3, CHRM4 antagonist 29.9
COC(=O)C1=C(c2ccc(-c3ccccc3)c(F)c2)C[C@@H]2CC[C@H]1N2C(=O)NCCOc1ccccc1	none

Bioassay records as filed in PubChem.
